KCNQ1 pot – potentiators or activators of KCNQ1 channel, primary screen, cell-based, thallium flux, high-throughput; B-score at 10 µM; hit rate 0.35% among 310,000; AID 2648, 2010; CHO-K1 KCNQ1, thallium flux FluxOR fluorescence; active compounds read high; Potassium voltage-gated channel subfamily KQT member 1 (Homo sapiens), P51787;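 active = fluorescence ratio B-score, a plate-corrected score, at least three library SD, with initial intensity B-score within 5 SD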
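Medium – assay buffer, equal DMSO in all wells · Material – CHO-K1 cell line with stable KCNQ1 potassium channel expression · Signal – kinetic FluxOR thallium fluorescence, 10-s 1-Hz baseline, 110-s post-stimulus read · Compound – single concentration per compound, DMSO matched to controls · Schedule – 37 °C overnight plating, 90-min dark dye load, 20-min compound pretreatment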
KCNK9 inh – KCNK9 potassium channel inhibitors, primary screen, HEK293 cells, thallium flux; Potassium channel subfamily K member 9 (Homo sapiens), Q9NPC2; FluxOR thallium flux fluorescence; active compounds read low; B-score at 10 µM; hit rate 1.2% among 310,000;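 active = ratio B-score over 3 SD below the library mean, with starting fluorescence within 5 SD of its mean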;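 also: negative B-score means less thallium flux so channel inhibition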
KCNK3 inh – human KCNK3 channel inhibitors, primary screen, CHO cells, FluxOR thallium flux, B-score. Potassium channel subfamily K member 3 (Homo sapiens), O14649. FluxOR fluorescence; active compounds read low. B-score at 10 µM. hit rate 0.84% among 340,000. AID 602410, 2012;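 active = B-score under library mean minus 4 SD, starting fluorescence ratio at most library mean plus 5 SD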;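 also: more negative B-score means stronger inhibition of thallium flux through KCNK3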
Target sequence (O14649 whole entry, looked up): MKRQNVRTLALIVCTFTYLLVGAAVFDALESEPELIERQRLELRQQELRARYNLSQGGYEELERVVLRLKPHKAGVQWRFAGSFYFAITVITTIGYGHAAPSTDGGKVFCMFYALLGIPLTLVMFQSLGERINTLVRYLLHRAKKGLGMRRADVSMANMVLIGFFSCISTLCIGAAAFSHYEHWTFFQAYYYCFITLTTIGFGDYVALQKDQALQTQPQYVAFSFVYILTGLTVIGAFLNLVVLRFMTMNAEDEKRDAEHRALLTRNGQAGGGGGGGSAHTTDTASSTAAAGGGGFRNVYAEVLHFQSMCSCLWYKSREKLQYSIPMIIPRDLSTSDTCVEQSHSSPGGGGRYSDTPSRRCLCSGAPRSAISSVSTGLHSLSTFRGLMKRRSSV
KCNQ1 inh – inhibitors of human KCNQ1 channel, primary screen, cell-based, thallium flux, high-throughput | CHO-K1 KCNQ1, FluxOR thallium flux fluorescence; active compounds read high | B-score at 10 µM | hit rate 1.3% among 310,000;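 active = compounds whose thallium flux B-score, printed positive for inhibition, exceeds three library SD while starting fluorescence stays within three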;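 also: channel opened by potassium depolarization with thallium stimulus after 20 min compound exposure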
hERG rescue – hERG rescue from dofetilide block, primary screen, cell-based, CHO-hERG, FluxOR thallium flux, dofetilide IC70. Voltage-gated inwardly rectifying potassium channel KCNH2 (Homo sapiens), Q12809. dofetilide IC70 present. activation (rescue from dofetilide block), less the hit threshold, % at 10 µM. hit rate 0.51% among 310,000;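 active = activation above the mean of controls blocked by dofetilide plus 5 SD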;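 also: thallium influx through hERG after potassium depolarization seen as dye fluorescence rise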
KCNK3 confirm – retest of human KCNK3 channel inhibitors, confirmation, CHO cells, FluxOR thallium flux, triplicate. shares compounds with KCNK3 inh. FluxOR fluorescence; 0% buffer, 100% carvedilol maximal block. ratio percent of control, % at 10 µM. hit rate 99% among 2,400;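 active = ratio percent of control, averaged over triplicates, above buffer control mean plus 5 SD, cut at about 64% in these data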;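 also: ratio is the fluorescence rise from min to max over baseline after thallium stimulus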
KCNK3 uninduced – thallium flux inhibition in non-induced cells, primary screen, counter-screen for KCNK3 inhibitor project, cell-based, non-induced KCNK3 line, FluxOR thallium, triplicate | shares compounds with KCNK3 inh | non-induced KCNK3 parental cells; active compounds read low | thallium flux ratio (lower = more inhibition) at 10 µM | hit rate 40% among 2,400 | AID 651747, 2012;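 active = thallium flux ratio, averaged over three wells, more than 5 SD below the buffer control mean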;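 also: host cells are CHO cells without KCNK3 induction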
Hits are given with their value. The list is not random: actives were taken first. Their share in the collection is about 3.1%.

How did COc1cccc(CN(C)C(=O)c2cc(COc3ccc4ncccc4c3)on2)c1 do in these assays?
KCNQ1 pot: inactive; KCNK9 inh: inactive; KCNK3 inh: -9.8; KCNQ1 inh: inactive; hERG rescue: inactive; KCNK3 confirm: 120; KCNK3 uninduced: inactive

Results for CCCC(=O)c1ccc(O)cc1O ?
KCNQ1 pot: inactive; KCNK9 inh: inactive; KCNK3 inh: inactive; KCNQ1 inh: inactive; hERG rescue: inactive

Results for COc1ccc(-n2c(C)nc3c(cnn3-c3ccc(C)cc3)c2=O)cc1 ?
KCNQ1 pot: inactive; KCNK9 inh: inactive; KCNK3 inh: inactive; KCNQ1 inh: inactive; hERG rescue: inactive

What do the screens show for `Cc1csc2ncnc(N3CCN(C(=O)Nc4ccc(OC(F)(F)F)cc4)CC3)c12`?
KCNQ1 pot: inactive; KCNK9 inh: inactive; KCNK3 inh: -9.7; KCNQ1 inh: inactive; hERG rescue: inactive; KCNK3 confirm: 109; KCNK3 uninduced: 0.16

What do the screens show for `O=C(Nc1cccc2cccnc12)c1ccc(Cl)cc1`?
KCNQ1 pot: inactive; KCNK9 inh: inactive; KCNK3 inh: -8.89; KCNQ1 inh: inactive; hERG rescue: inactive; KCNK3 confirm: 103.3; KCNK3 uninduced: inactive

Results for CN(C)c1ccc(C=C2SC(=S)NC2=O)cc1 ?
KCNK3 inh: inactive

What do the screens show for `COc1ccccc1NC(=O)c1ccc(NC(=O)c2ccco2)cc1`?
KCNQ1 pot: inactive; KCNK9 inh: inactive; KCNK3 inh: inactive; KCNQ1 inh: inactive; hERG rescue: inactive

What do the screens show for `Oc1cccc(Nc2nc(O)c(/C=C3\C=Nc4ccccc43)s2)c1`?
KCNK3 inh: -14.8; KCNK3 confirm: 148.3; KCNK3 uninduced: 0.0827

What do the screens show for `OCc1ccc(O)c2ncccc12`?
KCNQ1 pot: inactive; KCNK9 inh: inactive; KCNK3 inh: inactive; KCNQ1 inh: inactive; hERG rescue: inactive

How did Cc1sc2ncnc(N3CCN(S(=O)(=O)c4ccc(F)cc4)CC3)c2c1C do in these assays?
KCNQ1 pot: inactive; KCNK9 inh: inactive; KCNK3 inh: -11; KCNQ1 inh: inactive; hERG rescue: inactive; KCNK3 confirm: 124; KCNK3 uninduced: 0.16

How did Cc1ccccc1-c1cc(-c2ccccc2O)on1 do in these assays?
KCNQ1 pot: inactive; KCNK9 inh: inactive; KCNK3 inh: -9.2; KCNQ1 inh: inactive; hERG rescue: inactive; KCNK3 confirm: 118; KCNK3 uninduced: inactive

Results for O=C1OC(c2ccccc2)(c2ccc3cc(O)ccc3c2)c2ccccc21 (stereo unspecified) ?
KCNK3 inh: -16; KCNK3 confirm: 128; KCNK3 uninduced: 0.11

How did COc1ccc(CCN(Cc2cc3cc(C)cc(C)c3nc2Cl)C(=O)C2CC2)cc1 do in these assays?
KCNQ1 pot: inactive; KCNK9 inh: inactive; KCNK3 inh: -11; KCNQ1 inh: inactive; hERG rescue: inactive; KCNK3 confirm: 98; KCNK3 uninduced: inactive

Results for CSCCC(NS(=O)(=O)c1cccc(C(F)(F)F)c1)C(=O)Nc1ccccc1N1CCCC1 (stereo unspecified) ?
KCNQ1 pot: inactive; KCNK9 inh: inactive; KCNK3 inh: inactive; KCNQ1 inh: inactive; hERG rescue: inactive

How did COc1ccccc1OCCCn1c(C)c(C#N)c2ccccc21 do in these assays?
KCNQ1 pot: inactive; KCNK9 inh: inactive; KCNK3 inh: -10; KCNQ1 inh: inactive; hERG rescue: inactive; KCNK3 confirm: 119; KCNK3 uninduced: 0.16

Results for COC(=O)c1sccc1NC(=O)c1ccc(C(C)C)cc1 ?
KCNQ1 pot: inactive; KCNK9 inh: inactive; KCNK3 inh: -11; KCNQ1 inh: inactive; hERG rescue: inactive; KCNK3 confirm: 100; KCNK3 uninduced: inactive

Results for C=CC[C@H](CC(=O)N[C@H](CO)Cc1ccccc1)C(=O)N[C@@H](COC(=O)[C@H](CC=C)CC(=O)OC(C)(C)C)Cc1c[nH]c2ccccc12 ?
KCNK3 inh: inactive

What do the screens show for `Cc1ccccc1-n1nnnc1SCc1ncc(-c2ccccc2)o1`?
KCNQ1 pot: inactive; KCNK9 inh: inactive; KCNK3 inh: -9.4; KCNQ1 inh: inactive; hERG rescue: inactive; KCNK3 confirm: 99; KCNK3 uninduced: inactive

What do the screens show for `O=[N+]([O-])c1cccc(C=NNC(=S)NC23CC4CC(CC(C4)C2)C3)c1`?
KCNK3 inh: inactive

What do the screens show for `O=C(O)CCN(CC(=O)c1ccc(Cl)cc1)S(=O)(=O)c1ccc([N+](=O)[O-])cc1`?
KCNK3 inh: inactive

How did C/C=C(\C)C(=O)OC1c2c(ccc3ccc(=O)oc23)OC(C)(C)C1OC(C)=O (stereo unspecified) do in these assays?
KCNQ1 pot: inactive; KCNK9 inh: inactive; KCNK3 inh: inactive; KCNQ1 inh: inactive; hERG rescue: inactive

What do the screens show for `O=C(Nc1cccc(C(=O)N2CCCCC2)c1)c1ccccc1Br`?
KCNQ1 pot: inactive; KCNK9 inh: inactive; KCNK3 inh: inactive; KCNQ1 inh: inactive; hERG rescue: inactive

Results for COc1cc(C)ccc1OCCOCCOc1ccccc1Br ?
KCNQ1 pot: inactive; KCNK9 inh: inactive; KCNK3 inh: inactive; KCNQ1 inh: inactive; hERG rescue: inactive

Results for O=C(N/N=C/C(Cl)=C/c1ccccc1)c1ccccc1F ?
KCNQ1 pot: inactive; KCNK9 inh: inactive; KCNK3 inh: inactive; KCNQ1 inh: inactive; hERG rescue: inactive

How did CCCCC(=O)Nc1ccc(C(=O)c2ccccc2)cc1 do in these assays?
KCNQ1 pot: inactive; KCNK9 inh: -6.8; KCNK3 inh: inactive; KCNQ1 inh: inactive; hERG rescue: inactive; KCNK3 confirm: 96; KCNK3 uninduced: inactive

How did COc1cc(C(=O)N/N=C/c2ccc(OC(=O)c3cccc(C)c3)c(OC)c2)ccc1O do in these assays?
KCNQ1 pot: inactive; KCNK9 inh: inactive; KCNK3 inh: -8.7; KCNQ1 inh: 8; hERG rescue: inactive; KCNK3 confirm: 82; KCNK3 uninduced: inactive

Source: PubChem BioAssay
